Sampled rows, rich in hits. Any-hit rate of the full collection: about 2.8%.
NPY Y1 blocker – NPY-Y1 receptor antagonists, primary screen, cell-based; 200,000 compounds, 1% hits; inhibition, % at 3.6 µM; Neuropeptide Y receptor type 1 (Homo sapiens), P25929; HEK293-CNG Y1 cells, membrane potential fluorescence; NPY at EC95, then isoproterenol;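 active = inhibition above the campaign mean inhibition of all tested compounds plus 3 SD, cut at about 20% in these data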;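 note: 0% = DMSO wells given NPY plus isoproterenol and 100% = isoproterenol alone without NPY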
Target sequence (P25929 whole entry, looked up): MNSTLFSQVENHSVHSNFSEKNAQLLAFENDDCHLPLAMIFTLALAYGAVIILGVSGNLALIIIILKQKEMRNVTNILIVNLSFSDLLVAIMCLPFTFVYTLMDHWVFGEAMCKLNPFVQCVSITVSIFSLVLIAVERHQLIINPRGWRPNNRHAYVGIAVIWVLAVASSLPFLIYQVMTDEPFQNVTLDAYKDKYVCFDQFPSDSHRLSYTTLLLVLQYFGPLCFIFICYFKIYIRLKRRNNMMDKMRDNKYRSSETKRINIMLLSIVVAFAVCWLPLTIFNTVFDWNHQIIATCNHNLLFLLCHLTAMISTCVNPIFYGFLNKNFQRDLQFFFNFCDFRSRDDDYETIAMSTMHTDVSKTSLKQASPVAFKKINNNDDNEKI
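Material: HEK293 Y1/CNG channel cell line; also added: NPY (25 nM), isoproterenol (1 µM), Ro 20-1724 (25 µM); doses: one concentration, 3.6 µM, in 0.4% DMSO; schedule: compound incubation 1 h at room temperature, readout 45 min post-stimulation; technique: membrane potential fluorescence; measure: fluorescence ratio normalized to % inhibition between controls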
NPY2 pot ag – NPY-Y2 potentiators or agonists, primary screen, cell-based. Neuropeptide Y receptor type 2 (Homo sapiens), P49146. cells expressing NPY-Y2, potentiator/agonist read-out. activation, % at 3.6 µM. 220,000 compounds, 0.45% hits. AID 1359, 2008; in the data active = activation above about 27%;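 note: cells stimulated with NPY near EC25 plus isoproterenol at EC100; 0% = vehicle plus submaximal agonist and 100% = vehicle plus saturating agonist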
NPY-Y2 antag – NPY-Y2 receptor antagonists, primary screen, cell-based; NPY-Y2 expressing cells, antagonist mode; inhibition, % at 2.7 µM; 140,000 compounds, 0.99% hits; AID 793, 2007; in the data active = inhibition above about 17%;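 note: 0% = vehicle with agonist challenge and 100% = reference antagonist with challenge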
Measles CPE – compounds protecting cells from measles virus cytopathic effect, primary screen, measles RdRp inhibitor project, single point, MLSMR library, absorbance | protection (pct of control), % at 4 µM | Measles virus-infected cells, CPE protection | 140,000 compounds, 1.5% hits; in the data active = protection mostly above about 24%, no sharp cut-off; inactive = mostly below about 26%
NPY1 pot ag – NPY-Y1 receptor potentiators or agonists, primary screen, cell-based; 220,000 compounds, 0.37% hits; Neuropeptide Y receptor type 1 (Homo sapiens), P25929; activation, % at 3.6 µM; NPY-Y1 expressing cells, potentiator/agonist activation; AID 1304, 2008; in the data active = activation above about 33%, passing the limit was not always enough;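 note: cells stimulated with NPY at EC10 then isoproterenol at EC100; 0% = low agonist plus stimulus and 100% = saturating agonist plus stimulus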
Rad51 HR inh – human RAD51 strand exchange inhibitors, primary screen, biochemical, fluorescence; hRad51 DNA strand exchange, fluorescence dequenching; inhibition, % at 10 µM; 200,000 compounds, 0.085% hits;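 active = inhibition above 40% at the single screening dose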;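 note: 0% = DMSO control wells and 100% = blanks with heterologous ssDNA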
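material = hRad51 filaments on single-stranded DNA | timing = filaments 15 min 37 °C, then compound 30 min | signal = FRET fluorescence dequenching, excitation 485 nm, emission 520 nm | benchmarks = control wells and blank wells on each plate | evaluation = percent inhibition relative to plate controls and blanks | compound = 10 µM final, single point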
NPY1 antag ctr – NPY-Y1 receptor antagonists, selectivity check, counter-screen for NPY-Y2 antagonist project, cell-based. inhibition, % at 3.6 µM. cell-based NPY-Y1 antagonism counterscreen. 710 compounds, 19% hits. shares compounds with NPY-Y2 antag; in the data active = inhibition above about 20%;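 note: cells challenged with NPY then isoproterenol with cAMP sensed through a CNG channel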
NPY2 antag conf – NPY-Y2 receptor antagonists, retest of hits, confirmation, HEK293-CNG cells, membrane potential fluorescence, triplicate; inhibition, % at 2.8 µM; AID 1257, 2008; HEK293 NPY-Y2 CNG channel; 710 compounds, 32% hits; shares compounds with NPY-Y2 antag;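 active = mean inhibition of triplicate wells above the hit cutoff set in the primary screen, cut at about 17% in these data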;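 note: 0% = DMSO with NPY challenge and 100% = BIIE0246 high control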
Starred values were filed as active, the others as inactive.

For CCOc1ccc2ccccc2c1C(=O)N1CCN(c2ccccc2)CC1 the results were NPY Y1 blocker 19, NPY2 pot ag 10, NPY-Y2 antag 18*, Measles CPE 5, NPY1 pot ag -13, Rad51 HR inh -1, NPY1 antag ctr 17 and NPY2 antag conf 10.
For C#CCn1c(S(=O)(=O)Cc2ccc(C)cc2)nc(-c2ccccc2)c1-c1ccccc1 the results were NPY Y1 blocker 16, NPY2 pot ag -17, NPY-Y2 antag 21*, Measles CPE 45, NPY1 pot ag -20, Rad51 HR inh 0, NPY1 antag ctr 15 and NPY2 antag conf 11.
For CCOc1ccc(N2C(=O)CC(Sc3ccccc3C(=O)O)C2=O)c([N+](=O)[O-])c1 (centres undefined) the results were NPY Y1 blocker -5, NPY2 pot ag -14, NPY1 pot ag -7 and Rad51 HR inh 5.
`COc1ccccc1Oc1ccc2c(c1)C(=O)N(c1ccc(O)cc1)C2=O` gave NPY Y1 blocker 4, NPY2 pot ag 23, NPY-Y2 antag 18*, Measles CPE 3, NPY1 pot ag 19, Rad51 HR inh 18, NPY1 antag ctr 4 and NPY2 antag conf 14.
`COc1ccccc1Nc1nc2nonc2nc1N1CCCCC1C` (centres undefined) gave NPY Y1 blocker 6, NPY2 pot ag 1, NPY-Y2 antag 19*, Measles CPE 9, NPY1 pot ag -10, Rad51 HR inh 6, NPY1 antag ctr 17 and NPY2 antag conf 9.
For O=c1[nH]c2cc3c(cc2cc1CN(Cc1ccco1)C(=S)NCCCN1CCOCC1)OCCO3 the results were NPY Y1 blocker -4, NPY2 pot ag -1, NPY1 pot ag -3 and Rad51 HR inh -1.
`CC1CN(CC(=O)Nc2ccccc2Sc2ccccc2)CC(C)O1` (centres undefined) gave NPY Y1 blocker 2, NPY2 pot ag 12, NPY-Y2 antag 2, Measles CPE 7, NPY1 pot ag -14 and Rad51 HR inh -12.
`CC(Oc1ccc(Cl)cc1Cl)C(=O)Nc1ccncc1` (centres undefined) gave NPY Y1 blocker -3, NPY2 pot ag 26, NPY-Y2 antag 6, Measles CPE 9, NPY1 pot ag 14 and Rad51 HR inh 2.
CCOC(=O)c1cn2c3c(c(F)c(F)cc3c1=O)SC(N1CCOCC1)=N2 was read as NPY Y1 blocker 3, NPY2 pot ag 4, NPY-Y2 antag 0 and NPY1 pot ag 3.
For Cc1cc(C(F)F)nn1CC(=O)NCc1ccc(Cl)cc1Cl the results were NPY Y1 blocker 9, NPY2 pot ag 15, NPY-Y2 antag 17*, Measles CPE 17, NPY1 pot ag 6, Rad51 HR inh 0, NPY1 antag ctr -1 and NPY2 antag conf 1.
`CCC(=O)Nc1ccc(C(=O)Cn2ncc(Cl)c(Cl)c2=O)cc1` gave NPY2 pot ag 9 and NPY1 pot ag 14.
`O=C(CN1CCCc2ccccc21)N/N=C/c1c(O)ccc2ccccc12` gave NPY Y1 blocker -5, NPY2 pot ag -2, NPY-Y2 antag -2, Measles CPE 12, NPY1 pot ag -1 and Rad51 HR inh 1.
`O=C(Nc1nc2ccccc2s1)c1cc(-c2ccco2)nc2ccccc12` gave NPY Y1 blocker 7, NPY2 pot ag -116, NPY-Y2 antag 37*, Measles CPE 2, NPY1 pot ag -111, Rad51 HR inh -2, NPY1 antag ctr 64* and NPY2 antag conf 88*.

Screening results as filed in PubChem.
